CHO parental Ca: signal in parental CHO cells, OX1R antagonist counter-screen; parental CHO-K1, ATP-induced calcium, Fluo-8 fluorescence; inhibition, % at 5.6 µM; 0.63% of 330,000 active;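 active = inhibition above that plate's mean sample inhibition plus 3 SD, cut at about 26% in these data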
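Test system: untransfected parental CHO cell line. Compound: one dose, 5.6 µM nominal. Detection: intracellular calcium via Fluo-8 no-wash fluorescent dye. Measure: % inhibition. Benchmarks: ATP-challenged DMSO wells low, unchallenged DMSO wells high.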
GPR7 antag: blocks human GPR7 receptor signaling; 1.1% of 290,000 active; inhibition, % at 4.4 µM; AID 1861; GPR7-expressing cells, fluorescence antagonist assay; in the data active = inhibition above about 16%, passing the limit was not always enough;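 also: cells stimulated with the agonist NPW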
Target sequence (P48145 whole entry, looked up): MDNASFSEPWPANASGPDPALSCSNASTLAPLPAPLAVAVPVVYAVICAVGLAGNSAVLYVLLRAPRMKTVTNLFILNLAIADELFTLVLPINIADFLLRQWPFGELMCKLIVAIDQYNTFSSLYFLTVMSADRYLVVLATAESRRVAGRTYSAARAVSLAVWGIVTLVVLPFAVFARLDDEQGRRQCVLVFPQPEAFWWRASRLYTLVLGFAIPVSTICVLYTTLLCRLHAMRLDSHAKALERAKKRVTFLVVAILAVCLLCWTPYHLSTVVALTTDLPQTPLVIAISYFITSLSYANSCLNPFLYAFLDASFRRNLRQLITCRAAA
OX1R antag-1: antagonists of human orexin 1 receptor (OX1R); inhibition, % at 6.6 µM; O43613; AID 485270; OX1R-expressing cells, FRET antagonist read-out; 1.8% of 330,000 active; in the data active = inhibition mostly above about 38%, no sharp cut-off; inactive = mostly below about 40%
TAAR1 antagonist: antagonists of human TAAR1. Q96RJ0. CHO RD-HGA16 TAAR1, Fluo-8 calcium fluorescence, antagonist. inhibition, % at 3 µM. 1.5% of 360,000 active. AID 624466;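 active = inhibition above a per-plate cutoff, the mean inhibition of test compounds on that plate plus 3 SD, cut at about 49% in these data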
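Material: RD-HGA16 CHO cells with stable hTAAR1 and Gα16; Dosing: single nominal final test compound concentration of 3 µM; Schedule: seeding 17-24 h prior, 75-min 37 °C, 30-min RT dye loading; Detection: kinetic Fluo-8 calcium fluorescence measurement; Measure: % inhibition from peak post-agonist over basal fluorescence ratio; Benchmarks: vehicle and agonist controls.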
TAAR1 agonist: agonists of human TAAR1. Q96RJ0. CHO RD-HGA16 TAAR1, Fluo-8 calcium fluorescence; vehicle wells 0%, saturating PEA agonist 100%. 0.99% of 360,000 active. activation, % at 3 µM;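 active = activation above the mean activation of all test compounds in the run plus 3 SD, cut at about 38% in these data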
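System: CHO-derived RD-HGA16 cells with stable Gα16 and human TAAR1. Times: 17-24 h plating, Fluo-8 75 min 37 °C, 30 min RT. Measured by: calcium-sensitive Fluo-8 signal, excitation 470-495, emission 515-575 nm. Read-out basis: % activation relative to PEA EC100 response. Control set: DMSO and PEA EC100. Repeats: no replicates (n 1).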
OX1R antag-2: antagonists of human orexin 1 receptor | 0.43% of 330,000 active | O43613 | AID 434989 | CHO/OX1R cells, Fluo-8 calcium fluorescence, orexin A | inhibition, % at 5 µM;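 active = inhibition above its plate's threshold, mean inhibition of all tested compounds on the plate plus 3 SD, cut at about 37% in these data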
OX1R HTRF confirm: OX1R (human) antagonism, HTRF confirmed; shares compounds with OX1R antag-1; OX1R-expressing cells, HTRF antagonist assay; inhibition, % at 6.6 µM; 49% of 1,800 active; in the data active = inhibition above about 55%;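 also: CHO cells expressing OX1R stimulated with orexin A at about EC80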
CHO-K1 HTRF cnt: counter-screen: parental CHO-K1 HTRF response; 48% of 1,800 active; parental CHO-K1 cells, HTRF counterscreen; shares compounds with OX1R antag-1; inhibition, % at 6.6 µM; in the data active = inhibition above about 17%
Large screens that a line does not name were inactive (follow-up assays come after a bar, where shown). Sampled rows, rich in hits. Any-hit rate of the full collection: about 4.6%.

CCOC(=O)c1ccc(Nc2nc(-c3cccnc3)nc3ccccc23)cc1	OX1R antag-1 78, TAAR1 antagonist 56 | OX1R HTRF confirm inactive | CHO-K1 HTRF cnt inactive
COc1cc(NS(=O)(=O)c2ccc(C)cc2)c2ncccc2c1	none
COc1ccc(OCCSc2nnc(CCNC(=O)c3ccc(Cl)c(Cl)c3)n2C)cc1	none
CN1C(=O)c2ccccc2CC12c1ccccc1C(=O)N2C (centres undefined)	none (no result: CHO parental Ca, GPR7 antag, OX1R antag-1, OX1R antag-2)
Cc1ccc([N+](=O)[O-])cc1NC(=O)CN(C1CCCCC1)S(=O)(=O)c1ccc(Cl)cc1	none (no result: CHO parental Ca, OX1R antag-1, OX1R antag-2)
CCn1c2ccccc2c2cc(NC(=O)c3ccc(C)c([N+](=O)[O-])c3)ccc21	OX1R antag-1 77.5 | OX1R HTRF confirm 87.7 | CHO-K1 HTRF cnt inactive
COC(=O)C1=C(C)N(C)C(=O)NC1c1cc2c(cc1[N+](=O)[O-])OCO2 (centres undefined)	OX1R antag-1 91 | OX1R HTRF confirm inactive | CHO-K1 HTRF cnt 25
NC(=O)[C@@H]1CCCN1C(=O)[C@@H](Cc1ccccc1)NC(=O)[C@H]1O[C@@H](n2ccc(=O)[nH]c2=O)[C@H](O)[C@@H]1O	none (no result: CHO parental Ca, GPR7 antag, OX1R antag-1, OX1R antag-2)
O=C(Nc1ccc2nn(-c3ccccc3)nc2c1)c1ccco1	OX1R antag-1 95 | OX1R HTRF confirm 71 | CHO-K1 HTRF cnt inactive
COc1ccc(OC)c(NC(=O)Nc2nc(C(C)N)cs2)c1 (centres undefined)	none (no result: CHO parental Ca, GPR7 antag, OX1R antag-1, OX1R antag-2)
Cc1ccc2c(c1)N(CC(=O)NC1CCCCC1C)C(=O)CO2 (centres undefined)	OX1R antag-1 111 | OX1R HTRF confirm inactive | CHO-K1 HTRF cnt inactive
O=S(=O)(NC1CCCC1)c1ccc(F)cc1F	none (no result: CHO parental Ca, GPR7 antag, OX1R antag-1, OX1R antag-2)
CCNc1c(C(=O)O)ccc2c1C(=O)c1ccccc1C2=O	OX1R antag-1 97 | OX1R HTRF confirm inactive | CHO-K1 HTRF cnt 18
O=[N+]([O-])c1ccc(Sc2cc[n+]([O-])c3ccccc23)c([N+](=O)[O-])c1	OX1R antag-1 98 | OX1R HTRF confirm 55 | CHO-K1 HTRF cnt 78

Compound activity: PubChem BioAssay, The Scripps Research Institute Molecular Screening Center
